Measurements pooled from the literature.
Each line is one published result; the experiments were not run side by side.
Target: Histamine H3 receptor (HRH3, Homo sapiens, UniProt Q9Y5N1)
Technique: radioligand

CN1CCN(c2cc(Nc3ccc(OCCCN4CCCCC4)cc3)nc(N)n2)CC1
Ki (ligand displacement; cell membranes): 0.0118 µM

CN(C)c1ccc(/C=C/C=C2\CCc3cc(OCc4ccc(OCCCN5CCCCC5)cc4)ccc3C2=O)cc1
Ki (ligand displacement; cell membranes): 0.068 µM

O=C1NC(=O)C(c2ccccc2)(c2ccc(OCCCN3CCCCC3)cc2)N1 (centres unmarked)
Ki (ligand displacement; cell membranes): 0.579 µM

CC1CCCN(CCCCCCOc2ccc(-c3ccccc3)cc2)C1 (centres unmarked)
Ki (ligand displacement; cell membranes): 0.147 µM

O=C1CCCc2ccc(OCCCN3CCCCC3)cc21
Ki (ligand displacement; cell membranes): 0.089 µM

CCCc1ccc(OCCCCCCN2CCCC(C)C2)cc1 (centres unmarked)
Ki (ligand displacement; cell membranes): 0.0859 µM

CCCCN1CCC(COC(=O)c2ccc(N)c(OCF)c2)CC1
Ki (cell-free assay): 3.1 µM

CCC(=O)c1ccc(OCCCCCCN2CCCC(C)C2)cc1 (centres unmarked)
Ki (ligand displacement; cell membranes): 0.039 µM

c1ccc(CNc2ccnc(Nc3ccc(OCCCN4CCCCC4)cc3)n2)cc1
Ki (ligand displacement; cell membranes): 0.00449 µM

O=C1NC(c2ccccc2)(c2ccccc2)C(=O)N1CCCN1CCCCC1
Ki (ligand displacement; cell membranes): 0.00615 µM

CN(C)c1ccc(/C=C2\CCc3ccc(OCc4ccc(OCCCN5CCCCC5)cc4)cc3C2=O)cc1
Ki (ligand displacement; cell membranes): 0.097 µM
